# In the library only some 2.5% were active in any assay of this set; here they are far more common.
# KLK7 zymogen act: proKLK7 zymogen activators, primary screen, biochemical, fluorescence intensity; 370,000 compounds, 0.9% hits; activation, % at 7 µM; purified proKLK7, EDANS-DABCYL substrate fluorescence; 100% is mature enzyme control, 0% vehicle; Kallikrein-7 (Homo sapiens), P49862;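 active = activation above the mean of all tested compounds plus 3 SD, computed per campaign excluding outliers beyond control limits, cut at about 13% in these data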
# Target sequence (P49862 whole entry, looked up): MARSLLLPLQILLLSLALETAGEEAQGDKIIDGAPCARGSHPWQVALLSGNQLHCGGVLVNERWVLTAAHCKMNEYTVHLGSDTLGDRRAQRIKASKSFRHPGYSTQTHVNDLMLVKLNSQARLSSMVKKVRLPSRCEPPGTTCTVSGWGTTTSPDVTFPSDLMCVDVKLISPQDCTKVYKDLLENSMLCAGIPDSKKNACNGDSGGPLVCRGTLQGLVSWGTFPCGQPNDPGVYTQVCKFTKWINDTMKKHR
# NR2E3 ag-1: NR2E3 agonists in two-hybrid cells, primary screen, cell-based, luminescence, CHO-S, Gal4-NCOR/VP16-NR2E3. luciferase. 360,000 compounds, 0.35% hits. AID 602229, 2012. inhibition of corepressor binding, % at 3.98 µM. Photoreceptor-specific nuclear receptor (Homo sapiens), Q9Y5X4;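 active = inhibition above the mean of all tested compounds plus 3 SD, cut at about 70% in these data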;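 note: 0% = DMSO with NR2E3 transfected cells and 100% = cells lacking NR2E3 construct; higher means lower luciferase signal from less NR2E3 corepressor binding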
# Target sequence (Q9Y5X4 whole entry, looked up, the tested form may be a part): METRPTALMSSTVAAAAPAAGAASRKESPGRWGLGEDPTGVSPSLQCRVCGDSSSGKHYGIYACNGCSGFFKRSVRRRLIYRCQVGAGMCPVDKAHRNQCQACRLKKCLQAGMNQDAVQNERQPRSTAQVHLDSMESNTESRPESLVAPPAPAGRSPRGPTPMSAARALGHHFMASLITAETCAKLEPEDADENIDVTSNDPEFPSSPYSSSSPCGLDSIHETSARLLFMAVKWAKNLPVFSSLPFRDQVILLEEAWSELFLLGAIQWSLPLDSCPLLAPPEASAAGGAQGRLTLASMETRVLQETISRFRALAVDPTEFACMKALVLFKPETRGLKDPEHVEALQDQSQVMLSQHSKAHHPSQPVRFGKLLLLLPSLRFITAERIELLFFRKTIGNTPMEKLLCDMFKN
# NR2E3 ag-2: inhibitors of NR2E3-RetCOR corepressor binding, primary screen, NR2E3 agonist project, biochemical, TR-FRET, GST-NR2E3, biotin-RetCOR | inhibition of corepressor binding, % at 4.78 µM | 1536-well | 320,000 compounds, 0.12% hits;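 active = percent inhibition above the cutoff of mean plus 3 SD of all tested compounds, set per screening campaign, cut at about 20% in these data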;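 note: 0% = DMSO wells and 100% = biotin wells as full block of FRET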
#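 Test system – NR2E3–RetCOR corepressor complex · Quantity – NR2E3 fusion 1.35 nM · Buffer or medium – Tris pH 7.5 · Incubation – Compound–protein incubation for 5 h at 4 °C · Technique – TR-FRET, Eu(K)-anti-GST donor, streptavidin-D2 acceptor, ex 340, em 617/671 nm · Evaluation – percent inhibition of 671/617 nm emission ratio versus biotin and DMSO controls · Plate – 1536-well format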
# ADAM17 inh: ADAM17 inhibitors, primary screen, biochemical, QFRET. AID 720648, 2013. recombinant ADAM17, EDANS/DABCYL FRET peptide cleavage. 370,000 compounds, 0.83% hits. inhibition, % at 6.95 µM. Disintegrin and metalloproteinase domain-containing protein 17 (Homo sapiens), P78536;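 active = inhibition above the mean of compounds lying between control limits plus 3 SD, set per campaign, cut at about 8.5% in these data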;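 note: 0% = DMSO-only wells as the low control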
# ADAM10 inh: human ADAM10 inhibitors, primary screen, biochemical, QFRET, HTS | recombinant ADAM10, EDANS/DABCYL FRET peptide cleavage, 3 h | 370,000 compounds, 0.62% hits | inhibition, % at 7 µM | Disintegrin and metalloproteinase domain-containing protein 10 (Homo sapiens), O14672;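 active = inhibition above a per-campaign cutoff equal to the mean of compounds falling between control-based bounds plus 3 SD, cut at about 20% in these data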;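 note: 0% = DMSO wells while the 100% control is not disclosed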
# JMJD2C inh: inhibitors of GASC-1 histone demethylase, primary screen, biochemical, fluorescence, DELFIA europium; GST-JMJD2C(1-420) H3K9me3 demethylation; AID 2099, 2009; Lysine-specific demethylase 4C (Homo sapiens), Q9H3R0; inhibition, % at 2.35 µM; 330,000 compounds, 0.069% hits;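 active = more than half of a compound's replicate wells show inhibition beyond 50%, single wells judged on their own value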;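 note: signal counts dimethyl H3K9 product captured on neutravidin plate; 0% = median of DMSO wells and 100% = 0.3 times that DMSO median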
# ADAM10 counter: ADAM10 inhibitors, counter-screen for ADAM17 exosite inhibitor project, biochemical, FRET, human ADAM10 | shares compounds with ADAM17 inh | recombinant ADAM10, EDANS/DABCYL FRET peptide cleavage, 3 h | inhibition, % at 6.95 µM | 2,900 compounds, 47% hits | AID 743256, 2014;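 active = mean inhibition over the triplicate runs exceeds the activity threshold set in the earlier primary screen, cut at about 20% in these data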;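 note: 0% = DMSO wells and 100% = marimastat wells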
# ADAM17 confirm: ADAM17 inhibitors, hit retest, confirmation, biochemical, QFRET peptide cleavage; shares compounds with ADAM17 inh; recombinant ADAM17, EDANS/DABCYL QFRET peptide cleavage; inhibition, % at 6.95 µM; 2,900 compounds, 65% hits;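 active = mean inhibition across replicates above the hit cutoff set in the primary screen, cut at about 8.5% in these data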;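 note: 0% = DMSO wells and 100% = marimastat wells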
# An asterisk follows results filed as active; ? = inconclusive; / = no result shown.
SMILES,KLK7 zymogen act,NR2E3 ag-1,NR2E3 ag-2,ADAM17 inh,ADAM10 inh,JMJD2C inh,ADAM10 counter,ADAM17 confirm
COc1cc(C)c2c(c1C=O)Oc1c(c(C)c(O)c3c1C(O)OC3=O)OC2=O (stereo not drawn),1.1,-0.8,5.8,38.8*,5.9,4.7,6.2,6.3
Cc1cc(C)c(S(=O)(=O)Nc2nccs2)c(C)c1,0.2,0.7,-2.9,-0.4,-7.8,-6.7,/,/
COCCNC(=O)Cn1nc(-c2ccccc2OC)ccc1=O,0.5,-6.9,0.1,-3.0,-8.1,-0.1,/,/
Cc1ccc(S(=O)(=O)N(C)c2ccc(OCC(=O)OCc3cccc(Br)c3)cc2)cc1,0.3,12.2,/,9.1*,15.5,/,25.4*,15.7*
CC(C)(C)OC(=O)NCCCCCNC(=O)c1nc[nH]c1C(=O)NCC(=O)OCc1ccccc1,0.3,22.7,/,4.9,14.2,-0.8,/,/
O=C(Nc1ccc2nc3ccccc3nc2c1)c1ccc(Br)cc1,-0.3,-56.4,3.7,-3.9,-7.5,1.6,/,/
CCOCCCNC(=O)CCn1nc(-c2ccc(Cl)cc2)ccc1=O,0.1,-7.9,1.2,-2.2,-8.9,-5.8,/,/
O=C(CSc1nnc(COc2ccc(Cl)cc2)n1Cc1ccco1)Nc1cccc2ccccc12,0.1,/,/,9.3*,16.1,/,36.2*,18.2*
O=C(OCCOc1cccc(Cl)c1)c1cc(S(=O)(=O)N2CCOCC2)ccc1F,0.3,-12.0,1.6,10.3*,6.2,?,11.6,6.5
COc1ccc(NC(=O)CC2C(=O)N(C)C(=S)N2Cc2ccco2)cc1 (stereo not drawn),0.6,-16.1,-3.5,0.5,7.5,-8.4,/,/
CN(CCc1ccccn1)C(=O)c1ccc2c(c1)ncn2C1CCCCC1,-0.5,/,/,-1.5,-3.3,/,/,/
COC(=O)c1ccc(CSc2nc3c(c(=O)n2-c2ccc(C)cc2)SCC3)o1,0.4,-7.0,1.1,11.8*,19.4,-15.8,12.2,5.8
COc1ccc(N2CCN(C(=S)NC(=O)c3cccs3)CC2)c([N+](=O)[O-])c1,-0.8,1.5,-1.1,-2.7,-4.0,-3.8,/,/
O=C(c1cccc(F)c1)N(Cc1ccccn1)CC1CCCO1 (stereo not drawn),-0.2,/,/,-0.2,-6.1,/,/,/
COc1cccc(/C=C2\CC3(OC(=O)C4CCCCC4)CCCN2C3)c1 (stereo not drawn),-0.1,/,/,-1.7,-7.1,/,/,/
Cc1cnc(NC(=O)CC2OC(=O)c3ccccc32)s1 (stereo not drawn),0.0,-18.8,/,-1.6,-14.1,/,/,/
CS(=O)(=O)N1CCC(C(=O)Nc2cccc(Br)c2)CC1,0.2,9.4,1.4,-1.5,-0.2,-46.6,/,/
CCOC(=O)C1CCN(C(=O)C(C)(C)NC(=O)Nc2ccc(N(C)C)cc2)CC1,/,/,/,-3.5,-7.9,/,/,/
O=c1[nH]c(=S)n(-c2ccc(Br)cc2)c2ncccc12,0.4,-18.8,-1.8,11.0*,6.0,-2.6,19.7,10.9*
Cc1ccc(S(=O)(=O)NCCC(c2ccc(F)cc2)c2ccco2)cc1 (stereo not drawn),0.4,-19.0,1.7,9.7*,14.9,-4.5,20.7*,12.3*
Cc1cc(NC(=S)N(Cc2ccc(Br)cc2)Cc2ccc(C(=O)O)cc2)ccc1Cl,0.2,-9.3,-0.4,0.6,8.2,-5.2,/,/
CCC(C)CCN1C(Nc2ccccc2)=NC[C@@H]1C (stereo partly drawn),-0.5,6.9,6.2,-0.2,-1.8,8.2,/,/
CN1OC[C@@H]2CN(C(=O)Nc3ccccc3)[C@H](c3ccc(N4CCCCC4)cc3)C[C@@H]21,-0.1,-7.6,/,1.0,3.4,/,/,/
C#CCNC(=O)C[C@H]1C[C@@]2(C(=O)OC)C(=C[C@H](C(C)C)O[C@@H]2C2CC2)N(Cc2cccc3ccccc23)C1=O,-0.8,/,/,8.9*,10.0,/,6.3,7.6
CCCN1C(=O)c2ccc(C(=O)Nc3cc(C)on3)cc2C1=O,0.5,-9.0,-0.3,9.7*,-0.2,7.9,-2.5,-3.5
SMILES,KLK7 zymogen act,NR2E3 ag-1,NR2E3 ag-2,ADAM17 inh,ADAM10 inh,JMJD2C inh,ADAM10 counter,ADAM17 confirm
COc1ccc(OCC(=O)N2c3ccccc3CC2C)c([N+](=O)[O-])c1 (stereo not drawn),0.2,-17.4,/,4.7,-1.7,-2.8,/,/
O=C(Cn1nc(-c2ccccc2F)ccc1=O)Nc1ccc(S(=O)(=O)N2CCCCCC2)cc1,0.5,-18.1,-1.8,1.1,6.4,10.1,/,/
CC(C)(C)C(=O)OC12CCCN(C1)/C(=C/c1cccnc1)C2 (stereo not drawn),-0.2,/,/,-0.2,3.1,/,/,/
CCc1ccc(NC(=O)C2=CC(c3ccc(OC)cc3)=NS(=O)(=O)N2C)cc1,-1.8,17.6,-4.0,9.2*,11.1,2.1,23.7*,15.4*
O=C(Cc1ccc(NC(=O)C2CCCN(C(=O)c3ccccc3)C2)cc1)Nc1ccc(C(=O)N2CCOCC2)cc1 (stereo not drawn),0.3,-3.9,/,10.1*,2.4,/,-1.8,5.3
Cc1ccc(Cn2nnc3c2-c2cc(F)ccc2S(=O)(=O)N(C(C)(C)C)C3)cc1,0.1,/,/,9.5*,18.3,/,23.0*,10.7*
CCOC(=O)N1CCN(C(=O)C[C@H]2C[C@@]3(C(=O)OC)C(=C[C@H](C(C)(C)C)O[C@@H]3C)N(CCC3=CCCCC3)C2=O)CC1,0.6,/,/,10.5*,10.8,/,10.4,7.5
CCn1c2ccccc2c2cc(NC(C)=O)ccc21,1.1,2.9,0.8,-3.0,-7.5,-15.4,/,/
COc1ccc(CCn2c(=N)c(C(=O)NCC3CCCO3)cc3c(=O)n4ccccc4nc32)cc1OC (stereo not drawn),-1.1,-7.5,-0.8,-4.7,-18.1,48.9,/,/
O=C(N[C@@H]1CCCc2c1cnn2-c1ccc(F)cc1F)c1ccccn1,/,/,/,-2.2,-1.7,/,/,/

# Screening data: PubChem BioAssay, several laboratories
